ChEMBL document CHEMBL1914457, “Syntheses of phenylpyrazolodiazepin-7-ones as conformationally rigid analogs of aminopyrazole amide scaffold and their antiproliferative effects on cancer cells” (Bioorg Med Chem, 2011)
Values belong to the molecule of their own block, whether it stands above or below them.

Legend:
U-937 = assay: Growth inhibition of human U937 cells after 24 hrs by thiazolyl blue tetrazolium bromide staining-based MTT assay; type: functional; conditions: U-937, 24 h
Procedure, shortened: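 U937 cells kept in RPMI 1640 with 10% FBS, 1% penicillin/streptomycin and 25 mM HEPES at 37 °C, 5% CO2. Seeded at 5 × 10^3 cells/well and incubated 24 h before treatment. Compounds given as a threefold serial dilution over 12 points. Viability read by MTT reduction with thiazolyl blue tetrazolium bromide as absorbance at 570 nm.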

[1] = Growth inhibition of human A375P cells after 24 hrs by MTT assay; type: functional
Procedure, shortened: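 A375P cells grown in DMEM with 10% FBS and 1% penicillin/streptomycin at 37 °C, 5% CO2. Cells lifted with 0.05% trypsin-0.02% EDTA, seeded at 5 × 10^3 cells/well and held 24 h before treatment. Compounds given as a threefold serial dilution over 12 points. Viability read by MTT reduction (CellTiter 96) as absorbance at 590 nm; IC50 fitted from the curve.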

[2] = molecular target: T1, Phosphatidylinositol 4,5-bisphosphate 3-kinase catalytic subunit alpha isoform (Homo sapiens, UniProt P42336); assay: Inhibition of PI3Kalpha
[3] = molecular target: T2, RAF proto-oncogene serine/threonine-protein kinase (Homo sapiens, UniProt P04049); assay: Inhibition of human CRAF using [gamma-33P]ATP after 40 mins by scintillation counting
Procedure, shortened: (§1)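 Human c-Raf (5–10 mU) was run in 25 mM Tris pH 7.5 with 0.02 mM EGTA, 10 mM Mg acetate and 0.66 mg/mL myelin basic protein as substrate. The reaction was started with Mg–[γ-33P]ATP (about 500 cpm/pmol; ATP concentration not stated) and run 40 min at room temperature. It was stopped with 3% phosphoric acid, spotted on P30 filtermat, washed in 75 mM phosphoric acid and methanol, and scintillation counted.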

[4] = molecular target: Serine/threonine-protein kinase B-raf (Homo sapiens, UniProt P15056, V600E); assay: Inhibition of BRAF V600E mutant
[5] = molecular target: Tyrosine-protein kinase ABL1 (Homo sapiens) (UniProt P00519); assay: Inhibition of Abl1 at 10 uM
[6] = molecular target: RAC-alpha serine/threonine-protein kinase (Homo sapiens) (UniProt P31749); assay: Inhibition of AKT1 at 10 uM
[7] = molecular target: ALK tyrosine kinase receptor (Homo sapiens) (UniProt Q9UM73); assay: Inhibition of Alk at 10 uM
[8] = molecular target: Aurora kinase A (Homo sapiens) (UniProt O14965); assay: Inhibition of Aurora-A at 10 uM
[9] = test system: Serine/threonine-protein kinase B-raf (Homo sapiens), P15056 [V600E]; assay: Inhibition of BRAF V599E mutant at 10 uM
[10] = molecular target: Cyclin-dependent kinase 1/cyclin B1 (Homo sapiens) (UniProt P06493+P14635); assay: Inhibition of CDK1/Cyclin B at 10 uM; type: protein-complex assay
[11] = molecular target: Cyclin-dependent kinase 2/cyclin E1 (Homo sapiens) (UniProt P24864+P24941); assay: Inhibition of CDK2/Cyclin E at 10 uM; type: protein-complex assay
[12] = molecular target: Mast/stem cell growth factor receptor Kit (Homo sapiens) (UniProt P10721); assay: Inhibition of cKIT at 10 uM
[13] = molecular target: Hepatocyte growth factor receptor (Homo sapiens) (UniProt P08581); assay: Inhibition of cMet at 10 uM
[14] = molecular target: Proto-oncogene tyrosine-protein kinase Src (Homo sapiens) (UniProt P12931); assay: Inhibition cSRC at 10 uM
[15] = molecular target: Epidermal growth factor receptor (Homo sapiens) (UniProt P00533); assay: Inhibition EGFR at 10 uM
[16] = molecular target: Mitogen-activated protein kinase 1 (Homo sapiens) (UniProt P28482); assay: Inhibition of ERK2 at 10 uM
[17] = molecular target: Focal adhesion kinase 1 (Homo sapiens) (UniProt Q05397); assay: Inhibition of FAK at 10 uM
[18] = molecular target: Fibroblast growth factor receptor 2 (Homo sapiens) (UniProt P21802); assay: Inhibition of FGFR2 at 10 uM
[19] = molecular target: Fibroblast growth factor receptor 3 (Homo sapiens) (UniProt P22607); assay: Inhibition of FGFR3 at 10 uM
[20] = molecular target: Receptor-type tyrosine-protein kinase FLT3 (Homo sapiens) (UniProt P36888); assay: Inhibition of FLT3 at 10 uM
[21] = molecular target: Macrophage colony-stimulating factor 1 receptor (Homo sapiens) (UniProt P07333); assay: Inhibition of FMS at 10 uM
[22] = molecular target: Glycogen synthase kinase-3 beta (Homo sapiens) (UniProt P49841); assay: Inhibition of GSK3-beta at 10 uM
[23] = molecular target: Insulin-like growth factor 1 receptor (Homo sapiens) (UniProt P08069); assay: Inhibition of IGF1R at 10 uM
[24] = molecular target: Tyrosine-protein kinase JAK3 (Homo sapiens) (UniProt P52333); assay: Inhibition of JAK3 at 10 uM
[25] = molecular target: Mitogen-activated protein kinase 8 (Homo sapiens) (UniProt P45983); assay: Inhibition of JNK1 at 10 uM
[26] = molecular target: Mitogen-activated protein kinase 10 (Homo sapiens) (UniProt P53779); assay: Inhibition of JNK3 at 10 uM
[27] = molecular target: Vascular endothelial growth factor receptor 2 (Homo sapiens) (UniProt P35968); assay: Inhibition of KDR at 10 uM
[28] = molecular target: Tyrosine-protein kinase Lck (Homo sapiens) (UniProt P06239); assay: Inhibition of LCK at 10 uM
[29] = molecular target: Tyrosine-protein kinase Lyn (Homo sapiens) (UniProt P07948); assay: Inhibition of LYN at 10 uM
[30] = molecular target: Dual specificity mitogen-activated protein kinase kinase 1 (Homo sapiens) (UniProt Q02750); assay: Inhibition of MEK1 at 10 uM
[31] = molecular target: T3, Serine/threonine-protein kinase mTOR (Homo sapiens, UniProt P42345); assay: Inhibition of MTOR at 10 uM
[32] = molecular target: Mitogen-activated protein kinase 14 (Homo sapiens) (UniProt Q16539); assay: Inhibition of p38alpha at 10 uM
[33] = molecular target: T1, Phosphatidylinositol 4,5-bisphosphate 3-kinase catalytic subunit alpha isoform; assay: Inhibition of PI3Kalpha at 10 uM
[34] = molecular target: Serine/threonine-protein kinase PLK1 (Homo sapiens) (UniProt P53350); assay: Inhibition of PLK1 at 10 uM
[35] = molecular target: T2, RAF proto-oncogene serine/threonine-protein kinase; assay: Inhibition of human CRAF using [gamma-33P]ATP at 10 uM after 40 mins by scintillation counting; procedure, shortened: as §1
[36] = molecular target: Macrophage-stimulating protein receptor (Homo sapiens) (UniProt Q04912); assay: Inhibition of RON at 10 uM
[37] = molecular target: Proto-oncogene tyrosine-protein kinase ROS (Homo sapiens) (UniProt P08922); assay: Inhibition of ROS at 10 uM
[38] = molecular target: Tyrosine-protein kinase SYK (Homo sapiens) (UniProt P43405); assay: Inhibition of SYK at 10 uM
[39] = molecular target: BDNF/NT-3 growth factors receptor (Homo sapiens) (UniProt Q16620); assay: Inhibition of TRKB at 10 uM
[40] = molecular target: T3, Serine/threonine-protein kinase mTOR; assay: Inhibition of MTOR

T2 sequence (P04049 whole entry): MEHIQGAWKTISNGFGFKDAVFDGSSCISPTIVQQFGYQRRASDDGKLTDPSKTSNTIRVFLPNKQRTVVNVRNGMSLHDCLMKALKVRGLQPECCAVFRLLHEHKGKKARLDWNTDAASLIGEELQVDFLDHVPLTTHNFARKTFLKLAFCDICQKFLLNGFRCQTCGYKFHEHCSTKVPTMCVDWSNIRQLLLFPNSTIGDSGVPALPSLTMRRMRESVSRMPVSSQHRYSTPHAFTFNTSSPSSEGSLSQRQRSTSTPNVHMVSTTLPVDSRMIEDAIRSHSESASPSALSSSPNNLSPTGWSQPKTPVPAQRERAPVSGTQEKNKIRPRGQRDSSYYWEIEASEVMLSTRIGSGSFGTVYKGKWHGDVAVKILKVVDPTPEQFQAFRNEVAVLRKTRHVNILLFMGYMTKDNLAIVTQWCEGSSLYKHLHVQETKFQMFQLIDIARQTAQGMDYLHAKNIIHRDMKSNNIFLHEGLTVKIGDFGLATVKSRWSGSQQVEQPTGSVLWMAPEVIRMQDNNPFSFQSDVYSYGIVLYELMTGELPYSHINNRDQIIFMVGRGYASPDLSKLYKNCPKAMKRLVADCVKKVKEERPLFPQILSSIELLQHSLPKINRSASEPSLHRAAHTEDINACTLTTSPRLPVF
Serine/threonine-protein kinase B-raf, sequence (P15056 2-766 V600E limits assumed): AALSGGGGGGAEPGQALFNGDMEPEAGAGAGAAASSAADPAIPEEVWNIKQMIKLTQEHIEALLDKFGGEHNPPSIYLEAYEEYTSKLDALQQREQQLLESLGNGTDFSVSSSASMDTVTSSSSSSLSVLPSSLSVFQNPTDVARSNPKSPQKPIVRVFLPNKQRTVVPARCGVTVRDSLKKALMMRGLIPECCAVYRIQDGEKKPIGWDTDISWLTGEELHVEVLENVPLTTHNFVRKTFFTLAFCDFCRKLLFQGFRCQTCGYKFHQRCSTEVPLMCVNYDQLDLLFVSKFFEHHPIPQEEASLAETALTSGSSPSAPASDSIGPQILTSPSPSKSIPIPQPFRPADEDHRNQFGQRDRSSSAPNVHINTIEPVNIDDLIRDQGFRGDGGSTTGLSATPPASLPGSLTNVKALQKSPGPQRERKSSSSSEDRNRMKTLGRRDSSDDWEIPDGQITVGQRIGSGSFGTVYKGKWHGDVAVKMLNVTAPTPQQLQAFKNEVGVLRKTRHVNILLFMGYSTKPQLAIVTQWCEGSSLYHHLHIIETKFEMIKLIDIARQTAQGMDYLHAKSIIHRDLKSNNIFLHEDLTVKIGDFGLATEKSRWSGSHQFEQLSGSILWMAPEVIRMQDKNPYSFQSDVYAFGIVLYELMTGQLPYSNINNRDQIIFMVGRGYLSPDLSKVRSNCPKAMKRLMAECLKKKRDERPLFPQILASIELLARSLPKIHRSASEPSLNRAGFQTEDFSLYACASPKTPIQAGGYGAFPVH
T1 sequence (P42336 whole entry, canonical isoform): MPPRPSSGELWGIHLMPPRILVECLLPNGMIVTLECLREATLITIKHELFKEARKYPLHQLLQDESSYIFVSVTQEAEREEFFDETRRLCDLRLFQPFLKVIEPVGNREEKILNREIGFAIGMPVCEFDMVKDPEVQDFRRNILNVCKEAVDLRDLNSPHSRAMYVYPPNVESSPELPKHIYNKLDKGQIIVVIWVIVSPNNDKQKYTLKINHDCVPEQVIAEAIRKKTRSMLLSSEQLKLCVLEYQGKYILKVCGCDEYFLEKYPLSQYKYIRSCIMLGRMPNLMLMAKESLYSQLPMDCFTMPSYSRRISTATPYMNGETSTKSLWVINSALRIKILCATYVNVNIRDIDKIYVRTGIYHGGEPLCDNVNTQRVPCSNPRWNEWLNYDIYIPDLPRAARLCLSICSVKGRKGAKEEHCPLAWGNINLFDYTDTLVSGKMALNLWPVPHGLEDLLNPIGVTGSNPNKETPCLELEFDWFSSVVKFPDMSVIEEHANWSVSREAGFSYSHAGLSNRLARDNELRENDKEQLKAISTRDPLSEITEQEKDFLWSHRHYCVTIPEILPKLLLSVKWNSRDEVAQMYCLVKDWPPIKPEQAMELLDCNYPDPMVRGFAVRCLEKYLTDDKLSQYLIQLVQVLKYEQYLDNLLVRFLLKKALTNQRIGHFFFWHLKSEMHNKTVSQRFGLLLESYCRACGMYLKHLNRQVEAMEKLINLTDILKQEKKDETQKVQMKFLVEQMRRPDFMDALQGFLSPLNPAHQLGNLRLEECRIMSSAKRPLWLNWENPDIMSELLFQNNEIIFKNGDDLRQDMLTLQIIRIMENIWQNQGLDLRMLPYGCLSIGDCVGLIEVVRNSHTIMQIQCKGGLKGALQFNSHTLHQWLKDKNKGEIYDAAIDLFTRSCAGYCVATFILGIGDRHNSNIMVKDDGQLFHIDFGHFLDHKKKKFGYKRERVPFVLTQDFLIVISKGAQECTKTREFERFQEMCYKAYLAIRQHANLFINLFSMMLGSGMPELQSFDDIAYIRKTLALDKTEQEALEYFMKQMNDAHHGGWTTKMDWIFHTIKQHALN
Fibroblast growth factor receptor 2 (Homo sapiens), sequence (P21802 22-821 limits assumed): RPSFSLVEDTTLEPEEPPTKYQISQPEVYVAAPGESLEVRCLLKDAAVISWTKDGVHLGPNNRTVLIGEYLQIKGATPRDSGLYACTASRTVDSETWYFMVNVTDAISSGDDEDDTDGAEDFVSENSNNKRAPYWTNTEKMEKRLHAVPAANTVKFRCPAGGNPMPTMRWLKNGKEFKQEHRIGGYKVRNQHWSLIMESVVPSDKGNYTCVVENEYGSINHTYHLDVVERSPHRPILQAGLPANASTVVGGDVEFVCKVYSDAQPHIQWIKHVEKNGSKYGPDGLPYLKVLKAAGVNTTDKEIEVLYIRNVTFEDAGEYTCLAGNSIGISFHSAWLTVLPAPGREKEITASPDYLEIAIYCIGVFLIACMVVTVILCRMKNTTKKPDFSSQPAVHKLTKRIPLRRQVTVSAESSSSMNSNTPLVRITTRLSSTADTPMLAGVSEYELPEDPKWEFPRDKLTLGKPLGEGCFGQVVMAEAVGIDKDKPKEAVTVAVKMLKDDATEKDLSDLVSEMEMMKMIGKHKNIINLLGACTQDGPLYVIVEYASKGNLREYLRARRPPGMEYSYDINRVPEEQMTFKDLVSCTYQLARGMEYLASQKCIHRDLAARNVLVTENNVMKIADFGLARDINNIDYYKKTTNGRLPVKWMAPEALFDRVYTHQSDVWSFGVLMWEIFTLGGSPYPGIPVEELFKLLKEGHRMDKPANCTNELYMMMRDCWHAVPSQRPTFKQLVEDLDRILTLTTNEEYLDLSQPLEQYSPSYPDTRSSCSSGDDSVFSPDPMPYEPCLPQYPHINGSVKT
Dual specificity mitogen-activated protein kinase kinase 1 (Homo sapiens), sequence (Q02750 whole entry): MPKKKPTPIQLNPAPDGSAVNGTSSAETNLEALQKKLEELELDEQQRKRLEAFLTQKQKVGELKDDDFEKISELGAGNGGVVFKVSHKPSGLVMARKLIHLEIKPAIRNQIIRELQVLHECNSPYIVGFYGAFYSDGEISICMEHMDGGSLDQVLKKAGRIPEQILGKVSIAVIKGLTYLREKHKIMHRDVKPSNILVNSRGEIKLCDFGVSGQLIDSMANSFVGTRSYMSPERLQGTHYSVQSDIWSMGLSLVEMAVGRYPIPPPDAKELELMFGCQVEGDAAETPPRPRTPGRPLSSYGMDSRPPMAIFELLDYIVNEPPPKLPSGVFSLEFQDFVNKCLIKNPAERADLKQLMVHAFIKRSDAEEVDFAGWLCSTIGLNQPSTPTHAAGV
Mitogen-activated protein kinase 10 (Homo sapiens), sequence (P53779 whole entry): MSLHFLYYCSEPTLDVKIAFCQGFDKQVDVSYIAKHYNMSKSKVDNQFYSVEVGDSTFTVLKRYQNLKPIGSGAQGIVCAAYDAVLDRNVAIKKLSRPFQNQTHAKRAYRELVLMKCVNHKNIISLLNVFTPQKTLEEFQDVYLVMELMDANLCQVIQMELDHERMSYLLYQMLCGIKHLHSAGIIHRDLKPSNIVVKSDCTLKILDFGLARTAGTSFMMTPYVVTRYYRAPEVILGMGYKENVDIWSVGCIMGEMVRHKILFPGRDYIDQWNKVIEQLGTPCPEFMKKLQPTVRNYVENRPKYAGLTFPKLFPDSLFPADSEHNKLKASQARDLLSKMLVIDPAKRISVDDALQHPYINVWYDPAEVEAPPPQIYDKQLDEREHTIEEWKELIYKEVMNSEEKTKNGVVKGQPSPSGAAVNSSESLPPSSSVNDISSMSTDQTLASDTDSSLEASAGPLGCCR
Cyclin-dependent kinase 1/cyclin B1 (Homo sapiens), sequence (P06493 whole entry, looked up): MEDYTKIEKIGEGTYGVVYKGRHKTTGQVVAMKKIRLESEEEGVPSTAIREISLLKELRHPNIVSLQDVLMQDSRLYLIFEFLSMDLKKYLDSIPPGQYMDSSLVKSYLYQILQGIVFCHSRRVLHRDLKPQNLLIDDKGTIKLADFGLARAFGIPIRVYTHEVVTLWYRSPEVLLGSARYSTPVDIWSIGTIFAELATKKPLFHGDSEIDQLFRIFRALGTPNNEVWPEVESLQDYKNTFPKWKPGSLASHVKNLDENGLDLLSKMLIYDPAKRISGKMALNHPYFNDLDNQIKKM
Cyclin-dependent kinase 1/cyclin B1 (Homo sapiens), sequence (P14635 whole entry, looked up): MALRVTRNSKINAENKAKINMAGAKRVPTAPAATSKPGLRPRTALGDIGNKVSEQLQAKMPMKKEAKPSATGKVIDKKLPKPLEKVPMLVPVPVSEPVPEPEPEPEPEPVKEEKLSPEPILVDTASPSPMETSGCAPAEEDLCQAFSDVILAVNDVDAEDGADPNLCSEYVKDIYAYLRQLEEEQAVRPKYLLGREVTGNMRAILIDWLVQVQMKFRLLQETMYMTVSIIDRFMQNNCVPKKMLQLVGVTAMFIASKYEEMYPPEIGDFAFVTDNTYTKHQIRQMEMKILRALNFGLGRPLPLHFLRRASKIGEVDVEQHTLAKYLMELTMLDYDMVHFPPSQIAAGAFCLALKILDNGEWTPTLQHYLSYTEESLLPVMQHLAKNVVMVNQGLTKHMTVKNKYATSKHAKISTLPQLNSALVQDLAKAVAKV

SMILES: COc1ccc(Cn2ncc3c2NC(=O)CC(c2cccc(NC(=O)Nc4cc(Cl)cc(Cl)c4)c2)=N3)cc1
- GI50 (U-937): 6.48 µM
- GI50 [1]: 0.78 µM

SMILES: O=C1CC(c2cccc(NC(=O)c3ccc(Cl)c(C(F)(F)F)c3)c2)=Nc2cnn(Cc3ccccc3)c2N1
- IC50 [2]: 2.15 µM
- IC50 [3]: 0.961 µM
- IC50 ([4]; read-out: IC50): 0.655 µM
- GI50 (U-937): 0.06 µM
- GI50 [1]: 0.43 µM
- inhibition [5]: 0%
- inhibition [6]: 0%
- inhibition [7]: 0%
- inhibition [8]: 6.5%
- inhibition [9]: 85.6%
- inhibition [10]: 7%
- inhibition [11]: 0.9%
- inhibition [12]: 3.6%
- inhibition [13]: 1.3%
- inhibition [14]: 4.3%
- inhibition [15]: 1.6%
- inhibition [16]: 0%
- inhibition [17]: 0%
- inhibition [18]: 0%
- inhibition [19]: 0%
- inhibition [20]: 19.3%
- inhibition [21]: 0.5%
- inhibition [22]: 17.8%
- inhibition [23]: 1.9%
- inhibition [24]: 0%
- inhibition [25]: 0%
- inhibition [26]: 0%
- inhibition [27]: 0%
- inhibition [28]: 5.6%
- inhibition [29]: 4.6%
- inhibition [30]: 0%
- inhibition [31]: 0%
- inhibition [32]: 0%
- inhibition [33]: 75.2%
- inhibition [34]: 0%
- inhibition [35]: 92.9%
- inhibition [36]: 4.4%
- inhibition [37]: 0%
- inhibition [38]: 0%
- inhibition [39]: 0.2%

- IC50 [40]: 6.8 µM
SMILES: O=c1cc(N2CCOCC2)oc2c(-c3ccccc3)cccc12 [LY-294002]

SMILES: COc1ccc(Cn2ncc3c2NC(=O)CC(c2ccc(NC(=O)Nc4ccc(Cl)c(C(F)(F)F)c4)cc2)=N3)cc1
- GI50 (U-937): 7.29 µM
- GI50 [1]: 3.93 µM

SMILES: Cc1cn(-c2cc(C(=O)Nc3cccc(C4=Nc5cnn(Cc6ccccc6)c5NC(=O)C4)c3)cc(C(F)(F)F)c2)cn1
- GI50 (U-937): > 30 µM
- GI50 [1]: > 30 µM

SMILES: CNC(=O)c1cc(Oc2ccc(NC(=O)Nc3ccc(Cl)c(C(F)(F)F)c3)cc2)ccn1 [SORAFENIB]
- GI50 (U-937): 2.85 µM
- GI50 [1]: 5.58 µM

SMILES: O=C1CC(c2cccc(NC(=O)Nc3ccc(Cl)c(C(F)(F)F)c3)c2)=Nc2cnn(Cc3ccccc3)c2N1
- IC50 [3]: 0.668 µM
- IC50 [4]: Not Active
- GI50 (U-937): 7.31 µM
- GI50 [1]: 4.45 µM

SMILES: COc1ccc(Cn2ncc3c2NC(=O)CC(c2cccc(NC(=O)Nc4cccc(Cl)c4)c2)=N3)cc1
- GI50 (U-937): 0.63 µM
- GI50 [1]: 0.91 µM

SMILES: O=C1CC(c2ccc(NC(=O)c3ccc(Cl)c(C(F)(F)F)c3)cc2)=Nc2cnn(Cc3ccccc3)c2N1
- GI50 (U-937): 0.06 µM
- GI50 [1]: 13.1 µM

SMILES: O=C1CC(c2cccc(NC(=O)Nc3ccc(Cl)c(Cl)c3)c2)=Nc2cn[nH]c2N1
- GI50 (U-937): > 30 µM
- GI50 [1]: > 30 µM

SMILES: O=C1CC(c2cccc(NC(=O)c3ccc(N4CCOCC4)c(C(F)(F)F)c3)c2)=Nc2cnn(Cc3ccccc3)c2N1
- GI50 (U-937): 1.75 µM
- GI50 [1]: 2.91 µM

SMILES: COc1ccc(Cn2ncc3c2NC(=O)CC(c2cccc(NC(=O)Nc4cc(N5CCOCC5)cc(C(F)(F)F)c4)c2)=N3)cc1
- GI50 (U-937): > 30 µM
- GI50 [1]: 3.32 µM
